# An excerpt weighted towards active compounds, which were near 4.1% of everything screened.
# Cl transport mod – KCC2 cotransporter modulators, thallium flux, primary screen, cell-based, HEK293 KCC2, FluoZin-2 fluorescence, MLSMR | KCC2 cells, thallium flux FluoZin-2 fluorescence | B-score of Tl+ flux slope (higher = more flux/activation; lower = inhibition) at 10 µM | actives 2.2% (n = 190,000) | AID 1456, 2008;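 active = thallium flux slope and its plate-corrected score both differing from the plate sample mean at a set confidence after two filtering rounds, in either direction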;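 note: slope of fluorescence scaled to starting intensity during 10 to 20 s after thallium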
# hERG protect – hERG rescue from dofetilide block, primary screen, cell-based, CHO-hERG, FluxOR thallium flux, dofetilide IC70 | Voltage-gated inwardly rectifying potassium channel KCNH2 (Homo sapiens), Q12809 | dofetilide IC70 present | activation (rescue from dofetilide block), less the hit threshold, % at 10 µM | actives 0.51% (n = 310,000);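 active = activation above the mean of controls blocked by dofetilide plus 5 SD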;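 note: thallium influx through hERG after potassium depolarization seen as dye fluorescence rise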
# Target sequence (Q12809 whole entry, looked up): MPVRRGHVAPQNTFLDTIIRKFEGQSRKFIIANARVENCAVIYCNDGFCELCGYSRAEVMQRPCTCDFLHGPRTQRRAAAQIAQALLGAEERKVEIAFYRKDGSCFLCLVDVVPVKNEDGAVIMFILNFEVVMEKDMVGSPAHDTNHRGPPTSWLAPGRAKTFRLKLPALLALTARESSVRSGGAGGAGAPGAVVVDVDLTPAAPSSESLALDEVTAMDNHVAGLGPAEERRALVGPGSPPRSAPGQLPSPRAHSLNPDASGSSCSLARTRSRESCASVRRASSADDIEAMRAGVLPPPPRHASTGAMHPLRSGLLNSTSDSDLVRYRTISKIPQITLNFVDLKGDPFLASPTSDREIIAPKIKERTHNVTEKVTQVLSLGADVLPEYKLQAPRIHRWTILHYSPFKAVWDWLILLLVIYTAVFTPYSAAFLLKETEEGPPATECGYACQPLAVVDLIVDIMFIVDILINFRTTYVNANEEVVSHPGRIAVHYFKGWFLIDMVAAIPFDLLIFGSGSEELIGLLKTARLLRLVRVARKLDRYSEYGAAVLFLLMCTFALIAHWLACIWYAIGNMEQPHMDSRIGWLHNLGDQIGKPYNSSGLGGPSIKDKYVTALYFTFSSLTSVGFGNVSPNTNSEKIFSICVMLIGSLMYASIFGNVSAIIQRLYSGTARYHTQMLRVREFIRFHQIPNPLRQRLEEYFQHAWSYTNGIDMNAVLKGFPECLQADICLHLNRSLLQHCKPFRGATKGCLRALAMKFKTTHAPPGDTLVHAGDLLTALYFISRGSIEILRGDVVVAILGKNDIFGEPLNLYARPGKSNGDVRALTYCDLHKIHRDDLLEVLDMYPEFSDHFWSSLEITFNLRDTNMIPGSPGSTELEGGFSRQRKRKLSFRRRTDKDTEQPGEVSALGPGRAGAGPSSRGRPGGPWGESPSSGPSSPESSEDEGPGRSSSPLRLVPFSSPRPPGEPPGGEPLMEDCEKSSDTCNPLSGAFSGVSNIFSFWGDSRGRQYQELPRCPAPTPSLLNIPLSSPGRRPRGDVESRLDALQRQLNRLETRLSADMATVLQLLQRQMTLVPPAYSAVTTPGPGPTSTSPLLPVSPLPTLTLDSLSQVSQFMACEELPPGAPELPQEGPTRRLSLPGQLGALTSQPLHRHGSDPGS
# KCNQ1 pot – potentiators or activators of KCNQ1 channel, primary screen, cell-based, thallium flux, high-throughput; CHO-K1 KCNQ1, thallium flux FluxOR fluorescence; stronger effect = higher value; B-score at 10 µM; actives 0.35% (n = 310,000);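 active = fluorescence ratio B-score, a plate-corrected score, at least three library SD, with initial intensity B-score within 5 SD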
#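 System: Stable KCNQ1 CHO-K1 line | Incubation: 90 min dye loading and 20 min compound exposure, both at room temperature | Measure: Ratio B score | Medium: Assay buffer for compound exposure, DMSO matched across wells | Compound dosing: Single-concentration screen | Probe or stimulus: K+/Tl+ depolarizing stimulus | Measured by: Kinetic FluxOR fluorescence, 10 s baseline plus 110 s post-stimulus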
# KCNK9 inh – KCNK9 potassium channel inhibitors, primary screen, HEK293 cells, thallium flux | Potassium channel subfamily K member 9 (Homo sapiens), Q9NPC2 | FluxOR thallium flux fluorescence; stronger effect = lower value | B-score at 10 µM | actives 1.2% (n = 310,000) | AID 488922, 2010;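 active = ratio B-score over 3 SD below the library mean, with starting fluorescence within 5 SD of its mean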;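 note: negative B-score means less thallium flux so channel inhibition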
# KCNQ1 block – inhibitors of human KCNQ1 channel, primary screen, cell-based, thallium flux, high-throughput | CHO-K1 KCNQ1, FluxOR thallium flux fluorescence; stronger effect = higher value | B-score at 10 µM | actives 1.3% (n = 310,000) | AID 2642, 2010;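 active = compounds whose thallium flux B-score, printed positive for inhibition, exceeds three library SD while starting fluorescence stays within three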;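 note: channel opened by potassium depolarization with thallium stimulus after 20 min compound exposure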
# KCNK3 block – human KCNK3 channel inhibitors, primary screen, CHO cells, FluxOR thallium flux, B-score; Potassium channel subfamily K member 3 (Homo sapiens), O14649; FluxOR fluorescence; stronger effect = lower value; B-score at 10 µM; actives 0.84% (n = 340,000);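 active = B-score under library mean minus 4 SD, starting fluorescence ratio at most library mean plus 5 SD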;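 note: more negative B-score means stronger inhibition of thallium flux through KCNK3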
# KCNK9 block conf – KCNK9 potassium channel inhibitors, confirmation, HEK293 cells, thallium flux, duplicate; shares compounds with KCNK9 inh; inhibition, % at 10 µM; actives 43% (n = 4,900); FluxOR thallium flux fluorescence; AID 492992, 2010;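 active = thallium signal inhibited by more than 5 SD of the compound-free buffer control wells, on both duplicate plates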;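 note: 0% = assay buffer control wells without compound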
# Kir21 sel – mouse Kir2.1 channel inhibition, confirmation, selectivity assay for KCNK9 modulator project, cell-based, HEK293, thallium flux; inhibition, % at 10 µM; actives 4% (n = 4,900); Kir2.1 cells, FluxOR thallium flux fluorescence; shares compounds with KCNK9 inh;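 active = thallium signal drop more than 5 SD beyond the mean of the no-compound control wells, seen in both duplicate plates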;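 note: signal is fluorescence rise after thallium addition divided by baseline fluorescence; plate controls were assay buffer only for no effect and full block by chlorpromazine control for full effect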
# HEK293 Tl ctr – thallium flux in non-induced HEK293 cells, confirmation, counter-screen for KCNK9 inhibitor project, cell-based, second counter screen, non-induced KCNK9-HEK293; FluxOR thallium flux; actives 40% (n = 4,900); AID 492997, 2010; inhibition, % at 10 µM; shares compounds with KCNK9 inh;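 active = thallium signal drop beyond 5 SD of the untreated control mean, on both duplicate plates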;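 note: plate controls were buffer only IC0 wells for no effect and SID17386958 at its maximal inhibitory level for full effect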
# Starred values were filed as active, the others as inactive; i = inactive; · = not tested or not shown.
SMILES,Cl transport mod,hERG protect,KCNQ1 pot,KCNK9 inh,KCNQ1 block,KCNK3 block,KCNK9 block conf,Kir21 sel,HEK293 Tl ctr
COCCNC(=O)/C(C#N)=C/c1cc(Br)c(O)c(OC)c1,-0.0063,-13,i,i,i,i,·,·,·
COc1ccc(NC(=O)Nc2ccc3c(c2)C(=O)N([C@H](C)CO)C[C@H](C)[C@@H](CN(C)C(=O)Nc2ccccc2)O3)cc1,·,·,·,·,·,i,·,·,·
CC(C)(C)c1ccc(/C=N/NC(=S)NC2CCCCC2)cc1,1.4,-7,i,i,i,i,i,i,i
CCOc1ccc(CSC(=N)N)cc1Cl,-0.63,-12,i,i,i,i,·,·,·
O=C1C(=O)N(Cc2cccnc2)C(c2cccc(Br)c2)/C1=C(/O)c1ccc2c(c1)OCO2 (stereo not drawn),·,-12,i,i,i,i,·,·,·
CCOC(=O)c1c(-c2ccccc2)csc1NC(=O)CSc1nc(C)cc(C)n1,-0.79,-10,i,i,i,i,i,i,i
CN(C)C(CNc1ncnc2sc3c(c12)CCCC3)c1ccco1 (stereo not drawn),-1.4,-5,i,i,i,i,i,i,i
O=C(OCC(=O)N1CCC(Cc2ccccc2)CC1)c1ccccc1O,·,·,·,·,·,i,·,·,·
CC(Oc1ccc(Cl)cc1)C(=O)Nc1ccccc1N1CCOCC1 (stereo not drawn),·,·,·,·,·,i,·,·,·
CCN(CC)CCn1c(SCC(=O)Nc2cccc(OC)c2)nc2c(sc3ccccc32)c1=O,-0.039,-21,i,-12*,i,i,48%*,i,32%*
COc1cccc(/C=N/NC(=O)CN(CCc2ccccc2)S(=O)(=O)c2ccc(NC(C)=O)cc2)c1,-0.47,-10,i,i,i,i,·,·,·
Cc1ccc(CSc2nnc(SCC(=O)N/N=C/C=C/c3ccccc3[N+](=O)[O-])s2)cc1,-0.72,-7,i,-15*,i,i,64%*,i,30%*
CC(=O)C1=C(O)C(=O)N(CCO)C1c1ccccc1 (stereo not drawn),·,-6,i,i,i,i,·,·,·
Cc1ccc(NC(=O)c2ccc([N+](=O)[O-])o2)cc1S(=O)(=O)N1CCOCC1,0.0071,-14,i,i,i,i,·,·,·
Cc1cc(C)c2nc(NNC(=O)c3ccc(S(=O)(=O)N4CCCC(C)C4)cc3)sc2c1 (stereo not drawn),0.3,-12,i,i,i,i,i,i,i
COc1ccc(C2Nc3ccccc3C(=O)N2Cc2ccco2)cc1COc1ccccc1F (stereo not drawn),-2,-7,i,-9*,i,i,46%*,i,34%*
O=C1/C(=C/c2ccc([N+](=O)[O-])cc2)C=C(c2ccccc2)N1c1ccc(O)cc1,-0.022,-13,i,i,i,i,·,·,·
COCCNc1ccc([N+](=O)[O-])cc1C(=O)NC1CCCc2ccccc21 (stereo not drawn),·,-7,i,i,i,i,·,·,·
CN1CCCC(OC(=O)/C(C#N)=C/c2ccccc2)C1 (stereo not drawn),-0.4,-1,i,i,i,i,·,·,·

# Assay outcomes as filed in PubChem.
